Test results from ChEMBL document CHEMBL1140884, “Oligodeoxyribonucleotide-based antagonists for Toll-like receptors 7 and 9” (2009).
Calls of active or inactive are those of the source.

Experiments:
[1] = biological target: T1, Toll-like receptor 9 (Mus musculus) (UniProt Q9EQU3); test: Agonist activity at mouse TLR9 expressed in HEK293 cells assessed as activation of NF-kappaB at 10 ug/mL by SEAP reporter gene assay; assay type: functional, cell-based
T1 sequence (whole entry): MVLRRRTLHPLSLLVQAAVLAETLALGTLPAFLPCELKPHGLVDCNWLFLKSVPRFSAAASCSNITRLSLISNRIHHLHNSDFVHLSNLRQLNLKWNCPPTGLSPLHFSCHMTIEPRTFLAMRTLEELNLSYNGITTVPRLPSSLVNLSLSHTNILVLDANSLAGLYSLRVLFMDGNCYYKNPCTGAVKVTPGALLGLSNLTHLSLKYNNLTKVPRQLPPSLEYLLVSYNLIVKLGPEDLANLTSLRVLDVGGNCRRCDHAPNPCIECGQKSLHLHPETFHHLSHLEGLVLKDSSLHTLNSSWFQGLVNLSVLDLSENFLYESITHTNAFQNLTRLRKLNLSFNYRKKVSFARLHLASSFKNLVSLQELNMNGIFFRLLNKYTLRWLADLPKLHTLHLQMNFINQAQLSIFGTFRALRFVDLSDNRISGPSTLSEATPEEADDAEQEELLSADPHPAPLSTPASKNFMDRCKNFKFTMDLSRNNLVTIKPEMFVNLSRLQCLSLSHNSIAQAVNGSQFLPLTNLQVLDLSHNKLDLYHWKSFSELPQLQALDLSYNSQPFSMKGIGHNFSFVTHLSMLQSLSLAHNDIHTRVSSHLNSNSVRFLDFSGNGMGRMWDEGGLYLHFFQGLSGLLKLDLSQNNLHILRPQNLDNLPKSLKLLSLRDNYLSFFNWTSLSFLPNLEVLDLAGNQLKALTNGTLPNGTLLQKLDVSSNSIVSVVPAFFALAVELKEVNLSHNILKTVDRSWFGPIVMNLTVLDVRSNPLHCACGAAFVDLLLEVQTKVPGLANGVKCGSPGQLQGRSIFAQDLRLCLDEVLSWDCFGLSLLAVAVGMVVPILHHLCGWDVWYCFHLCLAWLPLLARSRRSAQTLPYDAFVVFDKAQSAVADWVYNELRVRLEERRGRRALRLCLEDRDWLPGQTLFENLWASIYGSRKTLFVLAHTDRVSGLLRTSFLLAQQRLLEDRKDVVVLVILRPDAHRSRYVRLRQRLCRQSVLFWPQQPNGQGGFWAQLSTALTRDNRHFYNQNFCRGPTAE
Procedure, shortened: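 HEK293 cells stably expressing mouse TLR9 were transiently transfected with a SEAP reporter for 6 h. Compounds were added at 10 µg/mL for 18 h. SEAP was read with Quanti-Blue substrate and expressed as fold change in NF-κB activity.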

Mus musculus [2] = test: Inhibition of 5'-TCTGACRTTCT-X-TCTTRCAGTCT-3'-induced IL12 production in C57BL/6 mouse at 10 mg/kg, sc; assay type: functional, organism-based; parameters: dose 10 mg/kg
Procedure, shortened: (§1)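 C57BL/6 mice received antagonist or control 10 mg/kg sc, either with TLR9 agonist 0.25 mg/kg sc or up to 48 h before it. Serum IL-12 was measured 2 h after agonist. Two or three independent experiments; mean ± SEM, Student's t test versus PBS.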

Mus musculus [3] = test: Inhibition of 5'-TCTGACRTTCT-X-TCTTRCAGTCT-3'-induced IL12 production in C57BL/6 mouse pretreated before up to 48 hrs of induction at 10 mg/kg, sc; assay type: functional, organism-based; parameters: dose 10 mg/kg; procedure, shortened: as §1
[4] = biological target: T1, Toll-like receptor 9 (Mus musculus); test: Agonist activity at TLR9 in mouse J774 cells assessed as of NF-kappaB activation; assay type: functional, cell-based
Procedure, shortened: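 Murine J774 macrophages grown in DMEM with 10% FBS and plated at 5×10^6 cells/well. Nuclear extracts taken 1 h after agonist addition. NF-κB detected by EMSA on native polyacrylamide gels with autoradiography.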

Mus musculus [5] = test: Induction of IL6 secretion in C57BL/6 mouse at 0.25 mg/kg, sc; assay type: functional, organism-based; parameters: dose 0.25 mg/kg
Procedure, shortened: (§2)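 Female C57BL/6 mice, 6–8 weeks old (n=3), were injected sc with single compounds at 0.25 or 20 mg/kg. Serum was collected by retro-orbital bleed 2 h later and cytokines were measured by Luminex mouse 20-plex assay.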

Mus musculus [6] = test: Induction of cytokine MIG secretion in C57BL/6 mouse at 0.25 mg/kg, sc; assay type: functional, organism-based; parameters: dose 0.25 mg/kg; procedure, shortened: as §2
Mus musculus [7] = test: Induction of cytokine MCP1 secretion in C57BL/6 mouse at 0.25 mg/kg, sc; assay type: functional, organism-based; parameters: dose 0.25 mg/kg; procedure, shortened: as §2
Mus musculus [8] = test: Induction of cytokine KC secretion in C57BL/6 mouse at 0.25 mg/kg, sc; assay type: functional, organism-based; parameters: dose 0.25 mg/kg; procedure, shortened: as §2
Mus musculus [9] = test: Induction of IP10 secretion in C57BL/6 mouse at 0.25 mg/kg, sc; assay type: functional, organism-based; parameters: dose 0.25 mg/kg; procedure, shortened: as §2
Mus musculus [10] = test: Induction of IL10 secretion in C57BL/6 mouse at 0.25 mg/kg, sc; assay type: functional, organism-based; parameters: dose 0.25 mg/kg; procedure, shortened: as §2
Mus musculus [11] = test: Induction of IL12 secretion in C57BL/6 mouse at 0.25 mg/kg, sc; assay type: functional, organism-based; parameters: dose 0.25 mg/kg; procedure, shortened: as §2
[12] = biological target: T1, Toll-like receptor 9 (Mus musculus); test: Antagonist activity at mouse TLR9 expressed in HEK293 cells assessed as inhibition of 5'-CTATCTGTCGTTCTCTGT-3'-induced NF-kappaB activation by SEAP reporter gene assay; assay type: functional, cell-based
Procedure, shortened: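 Mouse TLR9-HEK293 cells were transfected with a SEAP reporter for 6 h. They were then stimulated for 18 h with agonist (0.25 or 0.5 µg/mL) plus increasing antagonist concentrations or set agonist:antagonist ratios. Quanti-Blue read-out, reported as % NF-κB activity with agonist alone as 100%.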

PBMC = test: Inhibition of 5'-TCTGTCRTTCT-X-TCTTRCTGTCT-5'-induced human PBMC proliferation treated 72 hrs before induction; assay type: functional, cell-based

Measured: Activity

CO[C@@H]1[C@H](OP(=O)(S)OC[C@H]2O[C@@H](n3cnc4c(N)ncnc43)[C@H](OC)[C@@H]2OP(=O)(S)OC[C@H]2O[C@@H](n3ccc(N)nc3=O)C[C@@H]2OP(=O)(S)OC[C@H]2O[C@@H](n3ccc(N)nc3=O)C[C@@H]2OP(=O)(S)OC[C@H]2O[C@@H](n3cc(C)c(=O)[nH]c3=O)C[C@@H]2OP(=O)(S)OC[C@H]2O[C@@H](n3cc(C)c(=O)[nH]c3=O)C[C@@H]2OP(=O)(S)OC[C@H]2O[C@@H](n3ccc(N)nc3=O)C[C@@H]2OP(=O)(S)OC[C@H]2O[C@@H](n3cc(C)c(=O)[nH]c3=O)C[C@@H]2OP(=O)(S)OC[C@H]2O[C@@H](n3ccc(N)nc3=O)C[C@@H]2OP(=O)(S)OC[C@H]2O[C@@H](n3cc(C)c(=O)[nH]c3=O)C[C@@H]2OP(=O)(S)OC[C@H]2O[C@@H](n3cnc4c(=O)[nH]c(N)nc43)C[C@@H]2OP(=O)(S)OC[C@H]2O[C@@H](n3cc(C)c(=O)[nH]c3=O)C[C@@H]2O)[C@@H](COP(=O)(S)O[C@H]2C[C@H](n3cc(C)c(=O)[nH]c3=O)O[C@@H]2COP(=O)(S)O[C@H]2[C@@H](O)[C@H](n3ccc(N)nc3=O)O[C@@H]2COP(=O)(S)O[C@H]2C[C@H](n3cc(C)c(=O)[nH]c3=O)O[C@@H]2COP(=O)(S)O[C@H]2C[C@H](n3cnc4c(N)ncnc43)O[C@@H]2COP(=O)(S)O[C@H]2C[C@H](n3cc(C)c(=O)[nH]c3=O)O[C@@H]2COP(=O)(S)O[C@@H]2C[C@@H](n3ccc(N)nc3=O)O[C@H]2CO)O[C@H]1n1ccc(N)nc1=O (stereo not given in full)
inactive: [1] | Mus musculus [2] | Mus musculus [3]

Cc1cn([C@H]2C[C@H](OP(=O)(S)OC[C@H]3O[C@@H](n4ccc(N)nc4=O)C[C@@H]3OP(=O)(S)OC[C@H]3O[C@@H](n4cc(C)c(=O)[nH]c4=O)C[C@@H]3OP(=O)(S)OC[C@H]3O[C@@H](n4cnc5c(=O)[nH]c(N)nc54)C[C@@H]3OP(=O)(S)OC[C@H]3O[C@@H](n4cnc5c(N)ncnc54)C[C@@H]3OP(=O)(S)OC[C@H]3O[C@@H](n4ccc(N)nc4=O)C[C@@H]3OP(=O)(S)OC[C@H]3O[C@@H](n4ccc5c(N)ncnc54)C[C@@H]3OP(=O)(S)OC[C@H]3O[C@@H](n4cc(C)c(=O)[nH]c4=O)C[C@@H]3OP(=O)(S)OC[C@H]3O[C@@H](n4cc(C)c(=O)[nH]c4=O)C[C@@H]3OP(=O)(S)OC[C@H]3O[C@@H](n4ccc(N)nc4=O)C[C@@H]3OP(=O)(S)OC[C@H]3O[C@@H](n4cc(C)c(=O)[nH]c4=O)C[C@@H]3OP(=O)(S)OCC(O)COP(=O)(S)O[C@H]3C[C@H](n4cc(C)c(=O)[nH]c4=O)O[C@@H]3COP(=O)(S)O[C@H]3C[C@H](n4ccc(N)nc4=O)O[C@@H]3COP(=O)(S)O[C@H]3C[C@H](n4cc(C)c(=O)[nH]c4=O)O[C@@H]3COP(=O)(S)O[C@H]3C[C@H](n4cc(C)c(=O)[nH]c4=O)O[C@@H]3COP(=O)(S)O[C@H]3C[C@H](n4ccc5c(=O)[nH]c(N)nc54)O[C@@H]3COP(=O)(S)O[C@H]3C[C@H](n4ccc(N)nc4=O)O[C@@H]3COP(=O)(S)O[C@H]3C[C@H](n4cnc5c(N)ncnc54)O[C@@H]3COP(=O)(S)O[C@H]3C[C@H](n4cnc5c(=O)[nH]c(N)nc54)O[C@@H]3COP(=O)(S)O[C@H]3C[C@H](n4cc(C)c(=O)[nH]c4=O)O[C@@H]3COP(=O)(S)O[C@H]3C[C@H](n4ccc(N)nc4=O)O[C@@H]3COP(=O)(S)O[C@H]3C[C@H](n4cc(C)c(=O)[nH]c4=O)O[C@@H]3CO)[C@@H](CO)O2)c(=O)[nH]c1=O (stereo not given in full)
not listed: Mus musculus [2] | Mus musculus [3] | [12] | PBMC
active: all other assays above

CO[C@@H]1[C@H](OP(=O)(S)OC[C@H]2O[C@@H](n3ccc(N)nc3=O)C[C@@H]2OP(=O)(S)OC[C@H]2O[C@@H](n3cnc4c(=O)[nH]c(N)nc43)C[C@@H]2OP(=O)(S)OC[C@H]2O[C@@H](n3cc(C)c(=O)[nH]c3=O)C[C@@H]2OP(=O)(S)OC[C@H]2O[C@@H](n3cc(C)c(=O)[nH]c3=O)C[C@@H]2OP(=O)(S)OC[C@H]2O[C@@H](n3ccc(N)nc3=O)C[C@@H]2OP(=O)(S)OC[C@H]2O[C@@H](n3cc(C)c(=O)[nH]c3=O)C[C@@H]2OP(=O)(S)OC[C@H]2O[C@@H](n3ccc(N)nc3=O)C[C@@H]2OP(=O)(S)OC[C@H]2O[C@@H](n3cc(C)c(=O)[nH]c3=O)C[C@@H]2OP(=O)(S)OC[C@H]2O[C@@H](n3cnc4c(=O)[nH]c(N)nc43)C[C@@H]2OP(=O)(S)OC[C@H]2O[C@@H](n3cc(C)c(=O)[nH]c3=O)C[C@@H]2O)[C@@H](COP(=O)(S)O[C@H]2[C@@H](OC)[C@H](n3cnc4c(=O)[nH]c(N)nc43)O[C@@H]2COP(=O)(S)O[C@H]2C[C@H](n3cc(C)c(=O)[nH]c3=O)O[C@@H]2COP(=O)(S)O[C@H]2C[C@H](n3ccc(N)nc3=O)O[C@@H]2COP(=O)(S)O[C@H]2C[C@H](n3cc(C)c(=O)[nH]c3=O)O[C@@H]2COP(=O)(S)O[C@H]2C[C@H](n3cnc4c(N)ncnc43)O[C@@H]2COP(=O)(S)O[C@H]2C[C@H](n3cc(C)c(=O)[nH]c3=O)O[C@@H]2COP(=O)(S)O[C@@H]2C[C@@H](n3ccc(N)nc3=O)O[C@H]2CO)O[C@H]1n1ccc(=O)[nH]c1=O (stereo not given in full)
active: [12] | PBMC
inactive: [1]
